Measured values as given in ChEMBL document CHEMBL2203094, “Ramariolides A-D, antimycobacterial butenolides isolated from the mushroom Ramaria cystidiophora” (J Nat Prod, 2012).
Converted amounts (≈) assume the structure as drawn. The source made the active and inactive calls. The rule behind the calls is not given here.

Tests used:
[1] = system: Mycolicibacterium smegmatis; assay: Antimicrobial activity against Mycobacterium smegmatis str. MC2 155 by broth dilution method; assay type: functional
Procedure, shortened: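 M. smegmatis mc2155 grown and assayed at 37 °C in NE13 medium. Broth dilution with twofold serial dilutions, top concentration 128 μg/mL, run in triplicate. Resazurin read-out; MIC is the lowest concentration preventing the blue-to-pink change. For MBC, each well was subcultured into fresh medium before resazurin was added, then read the same way.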

[2] = system: Mycobacterium tuberculosis; assay: Antimicrobial activity against Mycobacterium tuberculosis str. Erdman by MTT assay; assay type: functional
Procedure, shortened: (§1)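 Strains were grown in Middlebrook 7H9 with 0.2% glycerol and 10% ADC; tyloxapol was omitted in assays. Inoculum of 10^5 cells/mL was exposed to 2-fold serial dilutions at 37 °C in 5% CO2 for 7 d. MTT (2.5 mg/mL) was then added for 24 h, followed by 10% Na lauryl sulfate, and OD570 read after 24 h. IC50 came from a four-parameter log2 dose-response fit, in triplicate.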

[3] = system: Salmonella typhimurium; assay: Antimicrobial activity against Salmonella typhimurium ATCC 14028; assay type: functional, organism-based; details: Salmonella enterica subsp. enterica serovar Typhimurium
Procedure, shortened: (§2)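 Disk diffusion spectrum test: agar plates swabbed from 10^6 cells/mL suspensions of each strain; 6 mm paper disks carrying 50 μg compound; inhibition zone sizes read after 16−18 h.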

[4] = system: Mycobacterium tuberculosis; assay: Antimicrobial activity against Mycobacterium tuberculosis CDC1551 by MTT assay; assay type: functional; procedure, shortened: as §1
[5] = system: Staphylococcus aureus; assay: Antimicrobial activity against Staphylococcus aureus RN4220 at 50 ug after 16 to 18 hrs by disk diffusion method; assay type: functional; details: read-out: DIZ
Procedure, shortened: (§3)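 Disk diffusion: strains grown at 37 °C in NE13 medium. Agar plates swabbed from 10^6 cells/mL suspensions; 6 mm paper disks loaded with 50 μg compound; growth-inhibition zones measured after 16−18 h.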

[6] = system: Pseudomonas aeruginosa; assay: Antimicrobial activity against Pseudomonas aeruginosa PAO1; assay type: functional, organism-based; procedure, shortened: as §2
[7] = system: Acinetobacter baumannii; assay: Antimicrobial activity against Acinetobacter baumannii ATCC 19606; assay type: functional, organism-based; details: ATCC 19606 = CIP 70.34 = JCM 6841; procedure, shortened: as §2
[8] = system: Escherichia coli; assay: Antimicrobial activity against Escherichia coli O157:H7; assay type: functional, organism-based
[9] = system: Mycobacterium tuberculosis; assay: Antimicrobial activity against Mycobacterium tuberculosis H37Rv by MTT assay; assay type: functional, organism-based; procedure, shortened: as §1
[10] = system: Micrococcus luteus; assay: Antimicrobial activity against Micrococcus luteus JVC1154 at 50 ug after 16 to 18 hrs by disk diffusion method; assay type: functional; details: read-out: DIZ; procedure, shortened: as §3

SMILES	MIC [1] [µg/mL]	IC50 [2] [µg/mL]	MIC [2] [µg/mL]	Activity [3]	IC50 [4] [µg/mL]	MIC [4] [µg/mL]	zone of inhibition at 50 µg/disc [5] [mm]	Activity [6]	Activity [7]	Activity [8]	IC50 [9] [µg/mL]	MIC [9] [µg/mL]	zone of inhibition at 50 µg/disc [10] [mm]
NNC(=O)c1ccncc1 [ISONIAZID]	8 (≈ 58.3 µM)												
CCCCCCCCCC[C@H](O)[C@@H]1O[C@]12C=CC(=O)O2 [RAMARIOLIDE A]	8 (≈ 28.3 µM)	53 (≈ 188 µM)	64 (≈ 227 µM)	inactive	53 (≈ 188 µM)	64 (≈ 227 µM)	15	inactive	inactive	inactive	53 (≈ 188 µM)	64 (≈ 227 µM)	18
CN[C@@H]1[C@H](O)[C@H](NC)[C@H]2O[C@@]3(O)C(=O)C[C@@H](C)O[C@H]3O[C@@H]2[C@H]1O [SPECTINOMYCIN]	32 (≈ 96.3 µM)												
